This note sets out measurements from ChEMBL document CHEMBL5036308, “Chiral Alkyl Groups at Position 3(1') of Pyropheophorbide-a Specify Uptake and Retention by Tumor Cells and Are Essential for Effective Photodynamic Therapy” (J Med Chem, 2021).

A short description of data set [1]: Drug uptake in human HN-143 T-EC cells assessed as drug retention at 1600 nM incubated for 24 hrs in presence of 10% fetal bovine by fluorescent microscopy imaging based analysis. It is filed as ADME, cell-based. The following applies: 1.6 µM. A digest of the protocol: (§1)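 Cells incubated 24 h in medium with 10% serum and 1600 nM PS, then chased in PS-free medium for up to 72 h with daily medium changes. Cellular PS was measured daily by fluorescence microscopy; net fluorescence intensity per full image frame was quantified in arbitrary units.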

A short description of data set [2]: Drug uptake in tissue cultured human TEC1-2 cells assessed as drug retention at 1600 nM incubated for 24 hrs in presence of 10% fetal bovine serum measured after 24 hrs chase period by fluorescent microscopy. It is filed as ADME, tissue-based. The following applies: tec1-2, 24 h, 1.6 µM.
The nature of data set [3]: Drug uptake in human HN-143 T-EC cells assessed as drug retention at 1600 nM incubated for 24 hrs in presence of 10% fetal bovine serum measured after 72 hrs chase period by fluorescent microscopy imaging based analysis. The class given is ADME, cell-based. The following applies: 1.6 µM. A digest of the protocol:
as §1

Data set [4] is described as follows: Photoreactivation in human TEC21 cells assessed as STAT3cross-linking in presence of 10% fetal bovine serum under 665 nm light for 9 mins measured after 24 hrs by immune blot analysis. The following applies: tec-21, 0.15 h. It is filed as cell-based. A digest of the protocol: (§2)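 TEC-21 cells (p 8) treated 24 h in RPMI + 10% FBS with PS, imaged, chased 48 h in RPMI + 10% FBS, then irradiated 9 min with 665 nm light (6 mW/cm²). Cells were extracted immediately and immunoblotted for STAT3 crosslinking, EGFR and phospho-p38 MAPK.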

A short description of data set [5]: Drug uptake in tissue cultured human TEC1-2 cells assessed as drug retention at 1600 nM incubated for 24 hrs in presence of 10% fetal bovine serum measured after 48 hrs chase period by fluorescent microscopy. It is filed as ADME, tissue-based. The following applies: tec1-2, 24 h, 1.6 µM.
Data set [6] can be described thus: Photoreactivation in human TEC21 cells in presence of 10% fetal bovine serum under 665 nm light for 9 mins measured after 24 hrs by immune blot analysis. The following applies: tec-21, 24 h. The class given is cell-based. A digest of the protocol:
as §2

Data set [7] is described as follows: Lipophilicity, logP of the compound. The class given is physicochemical. The following applies: octanol/water.
Data set [8] in a line: Drug uptake in human HN-143-T-EC cells assessed as drug retention in mitochondria measured after 72 hrs chase period by fluorescent microscopy. It is filed as ADME.
A short description of data set [9]: Drug uptake in human HN-143 T-EC cells assessed as drug retention at 1600 nM incubated for 24 hrs in presence of 10% fetal bovine serum measured after 48 hrs chase period by fluorescent microscopy imaging based analysis. The class given is ADME, cell-based. The following applies: 1.6 µM. An outline of the steps:
as §1

Data set [10] is described as follows: Drug uptake in human HN-143 T-EC cells assessed as slow release by measuring drug retention at 1600 nM incubated for 24 hrs in presence of 10% fetal bovine serum measured after 48 hrs chase period by fluorescent microscopy imaging based analysis. The following applies: 1.6 µM. The class given is ADME, cell-based. A digest of the protocol:
as §1

The nature of data set [11]: Drug uptake in human HN-143-T-EC cells assessed as drug retention in endoplasmic reticulum measured after 72 hrs by fluorescent microscopy. The class given is ADME, cell-based.

As to `CCCCOC(CCC)c1c(C)c2cc3nc(c4c5[nH]c(cc6nc(cc1[nH]2)C(C)=C6CC)c(C)c5C(=O)C4)[C@@H](CCC(=O)O)C3C` (stereo partly specified), the Drug uptake entry in data set [1], in data set [2], in data set [3], in data set [5], in [8] and in data set [9] was “Active” each time. Further, the Drug uptake result in data set [10] and in data set [11] was “Active” throughout. For the same compound, the Activity in data set [4] worked out at 3.1%. The Drug metabolism entry in [6] was “Metabolite_Detected”. This compound also gave a log partition coefficient (logP) in [7] of 6.56.

A word on the logP: it is a log measure of how a compound divides between an organic and an aqueous phase. Read a low logP as lower lipophilicity.
